We go through four molecules from ChEMBL document CHEMBL5532739, “Competitive Microarray Screening Reveals Functional Ligands for the DHX15 RNA G-Quadruplex” (ACS Med Chem Lett, 2024).

Activity calls are given as the source filed them. No cut-off for these calls is given here. Some results are limits rather than exact numbers.

Test [1] has as its target Quadruplex RNA. The test is described as follows: Binding affinity to DHX15 rG4 (unknown origin) assessed as dissociation constant measured after 320 secs by SPR analysis. It counts as nucleic-acid assay.
Test [2] in a line: Inhibition of DHX15 mRNA translation in rabbit reticulocyte lysate transfected with DHX15-G4-WT-FL at 10 uM incubated for 15 mins by firefly luciferase assay relative to control. It counts as functional. Conditions: Oryctolagus cuniculus, 0.25 h. A digest of the protocol: (§1)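 Cell-free translation: in vitro transcribed firefly luciferase reporter RNAs carrying DHX15 5' region (WT or G4-deleted) incubated in rabbit reticulocyte lysate with analyte, dose-dependent; luciferase activity as translation read-out; IC50 from dose-response.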

Test [3] has as its system Reticulocyte. The test is described as follows: Inhibition of DHX15 mRNA translation in rabbit reticulocyte lysate transfected with DHX15-G4-Del-FL at 10 uM incubated for 15 mins by firefly luciferase assay. It counts as functional, subcellular. The conditions noted are these: Oryctolagus cuniculus. The procedure, abridged:
as §1

Test [4] relates to Quadruplex RNA. Nature of the test: Displacement of ThT from DHX15 rG4 (unknown origin) at upto 100 uM measured after 15 mins by FID assay relative to control. It counts as nucleic-acid assay. A digest of the protocol: (§2)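 Fluorescent intercalator displacement on DHX15 rG4, dose-dependent, using thioflavin T or Hoechst 33258 (groove binder) as probe; displacement measured as loss of probe fluorescence.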

The subject of test [5] is Quadruplex RNA. The test is described as follows: Displacement of Hoechst 33258 from DHX15 rG4 (unknown origin) at 100 uM measured after 15 mins by FID assay relative to control. The test is classed as nucleic-acid assay. The procedure, abridged:
as §2

In test [6] the test system is Quadruplex RNA. Nature of the test: Binding affinity to DHX15 rG4 (unknown origin) assessed as induction of RNA G quadruplex formation by measuring increase in intensity at 4 to 20 uM in presence of KCl by circular dichroism method. The test is classed as nucleic-acid assay. Conditions: dose 4-20 µM.
Test [7] concerns Quadruplex RNA. Nature of the test: Binding affinity to DHX15 rG4 (unknown origin) assessed as thermal stability by measuring change in melting temperature at 50 uM by circular dichroism method. It counts as nucleic-acid assay. A digest of the protocol:
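CD thermal melt of DHX15 rG4 with 50 μM analyte present; stabilization reported as ΔTm.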

Test [8] can be described thus: Inhibition of DHX15 mRNA translation in rabbit reticulocyte lysate transfected with DHX15-G4-WT-FL incubated for 15 mins by firefly luciferase assay. The test is classed as functional, subcellular, Oryctolagus cuniculus. The procedure, abridged: as §1
A short description of test [9]: Inhibition of DHX15 mRNA translation in rabbit reticulocyte lysate transfected with DHX15-G4-WT-FL at upto 50 uM incubated for 15 mins by firefly luciferase assay relative to control. It counts as functional, Oryctolagus cuniculus. Conditions: 0.25 h, up to 50 µM. The procedure, abridged:
as §1

Test [10] has as its system Reticulocyte. The test is described as follows: Inhibition of DHX15 mRNA translation in rabbit reticulocyte lysate transfected with DHX15-G4-Del-FL at upto 50 uM incubated for 15 mins by firefly luciferase assay. It counts as functional, subcellular. Conditions: Oryctolagus cuniculus. The procedure, abridged: as §1

On to `O=C(O)[C@@H]1Cc2ccccc2CN1`, for which the Kd in [1] was above 100 µM.
Turning to `CN(C)c1ccc(Nc2c3ccc(NC(=O)CCN4CCCC4)cc3nc3cc(NC(=O)CCN4CCCC4)ccc23)cc1`, the inhibition at 10 µM in test [2] was 67%. For the same molecule, the inhibition entry in test [3] was “inactive”.
For `Nc1cc2[nH]c(=O)[nH]c2cc1N1CCCC1`, the Kd in test [1] was 12.6 µM. For the same molecule, the figures for the Activity in test [4] and in test [5] were 50% and 20%, respectively. For the same molecule, the outcome in test [6] was Active. Besides, the ΔTm in test [7] came out at 3.6 °C. In test [8], this molecule displayed an IC50 of 22.9 µM. In addition, the “inhibition (INH)” value in test [9] was 57%. In addition, in [10], the inhibition entry was “inactive”.
In the case of `O=C(O)[C@H]1Cc2ccccc2CN1`, the Kd in test [1] was above 100 µM.
